# From PubChem
# Compounds with a hit are over-represented: about 1.8% of the library has one in this group of screens.
# SUMO Mot1 rescue: yeast Mot1-301 growth rescue at high temperature, primary screen, SUMOylation pathway inhibitor project, S. cerevisiae, ATP luminescence, 38.5C; S. cerevisiae Mot1-301 growth rescue; percent above DMSO median, 100 means doubled; growth rescue, % at 18.8 µM; 320,000 compounds, 1% hits;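 active = every valid replicate shows activation above 250% relative to neutral control wells; inactive = the rest, any valid replicate at or below 250%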;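 also: OY570 slx delta 5 strain wells were the positive control but not used for scaling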
# Statin myotox sup: suppressors of statin myotoxicity in C2C12 myotubes, primary screen, cell-based, single point, plate reader | rescue of ATP level, % at 7.49 µM | 330,000 compounds, 0.78% hits | AID 602340, 2012 | C2C12 myotubes + simvastatin, ATP luminescence, 48 h; scaled: DMSO 0, geranylgeraniol control 100;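 active = mean ATP rescue above about 67%, or every replicate alone reaching that limit, limit read from the data, passing the limit was not always enough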;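 also: myotubes were challenged with 10 µM simvastatin during compound exposure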
# Efflux pump mplx: inhibitors of Candida efflux pumps in yeast, primary screen, S. cerevisiae, Nile Red, multiplex; S. cerevisiae Candida pump triplex; inhibition, % at 10 µM; 330,000 compounds, 0.44% hits; AID 485275, 2010;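 active = plate passing quality check with inhibition over a set limit, or well fluorescence over plate mean plus 4 SD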;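 also: Nile Red retained in pooled yeast measured as flow cytometry median fluorescence; 0% = buffer negative control and 100% = Enniatin B positive control; higher means more Nile Red kept so more efflux inhibition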
# Cneo AK release: Cryptococcus neoformans cell lysis inducers, primary screen, AK release luminescence, single concentration. C. neoformans lysis, adenylate kinase release luminescence, 4 h; normalised: neutral wells 0, clomiphene wells 100. lysis activity, % at 15 µM. 360,000 compounds, 0.2% hits;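 active = mean lysis activity across replicates of at least 80%, whatever share of replicates individually reach that level; inactive = mean lysis activity below 80%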
#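 Signal: Adenylate kinase release luminescence | Assay system: Log-phase Cryptococcus neoformans yeast cells | Input: Cells at 5 × 10^6 per mL | Buffer or medium: Fresh YPD growth medium | Compound: Single dose | Schedule: Static 4 h at 37 °C with compound, 1 h detection | Controls: Clomiphene | Read-out: Luminescence rise reflecting yeast cell lysis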
# Cmpd fluor yeast: flagged as fluorescent in efflux inhibitor counter-screen; fluorescence ratio to DMSO, % at 10 µM; S. cerevisiae AD/pABC3, compound fluorescence, flow cytometry; 1,700 compounds, 4% hits; shares compounds with Efflux pump mplx;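 active = fluorescence ratio to DMSO above its plate's cutoff, the plate mean ratio plus 5 SD, cut at about 210% in these data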;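 also: unstained yeast with no Nile Red so the signal is compound autofluorescence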
# CaMdr1 efflux inh: inhibitors of Candida albicans Mdr1 efflux, confirmation, flow cytometry, singleplex, Cherry Pick1 set | shares compounds with Efflux pump mplx | S. cerevisiae AD/CaMDR1, Nile Red efflux | inhibition, % at 10 µM | 1,700 compounds, 1% hits; in the data active = inhibition above about 26%;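 also: 0% = DMSO vehicle and 100% = reference inhibitor; higher means more Nile Red retained so more efflux inhibition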
# Cdr2 pump inh: inhibitors of Candida albicans Cdr2 efflux pump, confirmation, S. cerevisiae AD/CaCDR2, flow cytometry, cherry pick 1, singleplex | Nile Red retention ratio vs DMSO, % at 10 µM | shares compounds with Efflux pump mplx | 1,700 compounds, 4% hits | Nile Red retention; in the data active = Nile Red retention ratio vs DMSO above about 190%;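 also: higher ratio means more blocking of Cdr2 efflux of the dye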
# Cdr1 pump inh: inhibitors of Candida albicans Cdr1 efflux pump, confirmation, S. cerevisiae AD/CaCDR1, flow cytometry, cherry pick 1, singleplex; shares compounds with Efflux pump mplx; Nile Red efflux; inhibition, % at 10 µM; 1,700 compounds, 1% hits; AID 588522, 2011;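 active = inhibition above the screen-wide mean plus twice its standard deviation, cut at about 32% in these data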
# The depositor's hits bear a star; . = not tested or not shown.
SMILES,SUMO Mot1 rescue,Statin myotox sup,Efflux pump mplx,Cneo AK release,Cmpd fluor yeast,CaMdr1 efflux inh,Cdr2 pump inh,Cdr1 pump inh
O=C(CNc1cc(S(=O)(=O)N2CCOCC2)ccc1NCC1CCCO1)Nc1ccccc1F (centres undefined),4.1,9.5,0.1,0.6,.,.,.,.
CN1C(=O)c2cccc3c(S(N)(=O)=O)ccc1c23,0.8,-12.1,0.0,1.8,.,.,.,.
COc1ccc2cc3cc(C(=O)N4CCN(Cc5ccc6c(c5)OCO6)CC4)oc3nc2c1,8.4,6.3,0.6*,-1.6,97.2,0.2,99.6,0.3
CCOC(=O)N1CCC(=NNC(=O)COc2cccc(C)c2)CC1,32.6,.,0.1,.,.,.,.,.
CC1Cc2ccccc2N1S(=O)(=O)c1cccc(C(=O)N2CCN(c3ncccn3)CC2)c1 (centres undefined),803.4,.,0.9*,.,105.8,-0.1,102.9,-0.1
Cc1ccc(S(=O)(=O)N[C@H]2CC[C@@H](CC(=O)NCc3ccccc3F)O[C@H]2CO)cc1,.,-0.5,.,-0.1,.,.,.,.
O=C(COc1ccccc1)Nc1nnc(COc2ccccc2)s1,10.1,.,0.0,0.1,73.7,-0.2,89.0,-0.3
O=C(O)c1ccc2nc(-c3ccccc3)c(-c3ccccc3)nc2c1,5.1,.,0.3,.,.,.,.,.
O=C(c1cc2ccccc2o1)n1nnc2ccccc21,242.8,-0.4,0.0,-4.4,.,.,.,.
O=C1OC(c2ccco2)=N/C1=C\c1ccc(-c2cccc(C(F)(F)F)c2)o1,21.0,21.5,1.2*,0.7,93.3,0.1,112.4,0.1
CCCCn1c(N)c(N(CC(C)C)C(=O)CN2C(=O)NC3(CC(C)CC(C)(C)C3)C2=O)c(=O)[nH]c1=O (centres undefined),-8.3,.,0.9*,.,98.2,-0.1,101.8,0.1
O=C(COc1ccc(Br)cc1F)Nc1nnc(C2CC2)s1,1.7,36.7,-0.1,1.0,95.3,-0.3,84.5,-0.3
COc1cc(C)ccc1OCC(=O)Nc1nnc(C2CC2)s1,1.8,6.5,0.2,-0.5,111.5,-0.2,105.7,0.1
COc1ccc(NC(=O)c2c3c(nc4ccccc24)CCC3)cc1S(=O)(=O)N1CCOCC1,7.0,3.9,-0.1,-3.6,.,.,.,.
Cc1ccc(NNC(=O)c2cc(C)on2)c(C)c1,3.6,.,-0.1,.,.,.,.,.
CCOc1ccc(/C(O)=C2/C(=O)C(=O)N(CCN(C)C)C2c2ccccc2)cc1Cl (centres undefined),-2.8,.,8.9*,0.8,102.6,0.0,96.5,0.0
CCOc1ccc(OCC)c(NS(=O)(=O)c2ccc3c(c2)CCN3C(=O)C2CCC2)c1,-3.0,62.6,-0.2,-0.5,108.3,0.0,114.1,-0.3
O=C(O)CC(NC(=O)COc1ccccc1)c1cccc([N+](=O)[O-])c1 (centres undefined),-8.6,.,0.2,3.9,.,.,.,.
CC(=O)OCCC(NS(=O)(=O)OCC(Cl)(Cl)Cl)c1ccccc1 (centres undefined),5.9,-2.7,0.7*,1.1,111.1,-0.1,106.0,0.0
CCOc1ccc(C(=O)Nc2cccc(-c3cc4ccccc4oc3=O)c2)cc1[N+](=O)[O-],11.2,-9.0,1.0*,-2.3,107.2,-0.1,100.7,-0.1
COc1ccc(CN(C)C(=O)CCC(=O)N2CCN(S(=O)(=O)c3ccc(Cl)cc3)CC2)c(OC)c1,.,-4.8,.,0.6,.,.,.,.
CCOC(=O)C1=C(N)N2C(=O)C(C)SC2=C(C(=O)OC)C1c1cccc(OC)c1 (centres undefined),3.2,-4.4,-0.2,-2.1,.,.,.,.
COc1ccc(NC(=O)CSCC(=O)Nc2ccc(S(=O)(=O)N3CCCCC3)cc2)cc1,5.6,2.8,-0.5,2.4,.,.,.,.
CCn1c(CSCc2ccc(C)cc2)nnc1SCC(=O)NCc1ccccc1,-23.2,5.3,0.0,-4.6,.,.,.,.
O=C(NCCc1ccccc1)c1ccc(CS(=O)(=O)Cc2ccc(F)cc2)o1,-4.7,24.3,0.1,-0.9,.,.,.,.
SMILES,SUMO Mot1 rescue,Statin myotox sup,Efflux pump mplx,Cneo AK release,Cmpd fluor yeast,CaMdr1 efflux inh,Cdr2 pump inh,Cdr1 pump inh
C[C@H]1CN([C@@H](C)CO)C(=O)c2cc(NC(=O)Nc3cccc4ccccc34)ccc2O[C@H]1CN(C)C(=O)Nc1ccccc1,.,9.6,.,-2.1,.,.,.,.
C[C@H](CO)N1C[C@H](C)[C@@H](CN(C)C(=O)c2cnccn2)Oc2ncc(C#Cc3ccccn3)cc2C1=O,.,27.7,.,-0.5,.,.,.,.
CCC(=O)Nc1ccc2c(c1)C(=O)N(C)[C@@H]1CC[C@H](CC(=O)NCCN3CCCCC3)O[C@@H]1CO2,.,18.4,.,-0.3,.,.,.,.
CC1CCN(Cc2c(C(=O)N/N=C/c3ccc(OC(C)C)cc3)nnn2-c2nonc2N)CC1,230.9,0.9,0.4*,-2.1,111.1,0.1,108.0,-0.1
COc1ccccc1N1CCN(C(=O)c2sc3nc(C)nc(N4CCN(c5ccccn5)CC4)c3c2C)CC1,-18.1,-13.5,-0.4,0.4,.,.,.,.
CCCn1c(-c2cc(OC)c(OC)c(OC)c2)nc2c1c(=O)[nH]c(=O)n2Cc1ccccc1,10.6,-10.8,0.7*,.,99.3,-0.1,110.2,0.0
O=C(Cc1cccs1)N1CCCC(c2nc3c(nnn3Cc3ccccc3Cl)c(=O)[nH]2)C1 (centres undefined),-5.0,.,0.0,.,.,.,.,.
CN(C)c1ccc(/C=C2/C=C(c3ccc4c(c3)CCCC4)OC2=O)cc1,-34.1,1.7,0.8*,.,132.0,0.1,147.5,0.0
Cc1cc(=O)n2nc(N3CCC(C(=O)NCc4ccccc4)CC3)sc2n1,91.9,19.2,-0.1,0.4,.,.,.,.
CC(=O)N1CC[C@H]2[C@H](CO)Nc3ccc(-c4ccc(F)cc4)cc3[C@H]21,.,3.0,.,6.6,.,.,.,.
O=C(NC[C@H]1[C@H](c2ccccc2)[C@@H](CO)N1Cc1ccccn1)C1CCC1,.,-6.9,.,-1.9,.,.,.,.
CCOc1ccccc1OCC(=O)Nc1nnc(COC)s1,-18.3,-4.2,0.0,-1.7,104.5,0.0,96.3,0.0
Cn1cc([N+](=O)[O-])c(C(=O)Nc2sc3c(c2C#N)CCC3)n1,-1.1,31.7,0.1,-0.2,111.1,0.2,128.8,0.0
CCSc1cc(N2CCCC2)nc(-c2cccc(C)c2)n1,-8.7,.,0.2,.,.,.,.,.
COc1ccc2c(c1)C(=O)N1[C@H]3c4cc(OC)ccc4OC[C@@H]3[C@H](c3ccccc3)[C@]1(C)C(=O)N2,149.5,-8.0,.,-3.1,.,.,.,.
COC(=O)Cn1cc(/C=C/c2cc[n+](C)cc2)c2ccccc21,-23.4,3.7,0.1,2.2,173.8,1.0,141.3,0.6
